Assay outcomes as filed in PubChem BioAssay.
NPY2 pot ag: NPY-Y2 potentiators or agonists, primary screen, cell-based; cells expressing NPY-Y2, potentiator/agonist read-out; 220,000 compounds, 0.45% hits; activation, % at 3.6 µM; Neuropeptide Y receptor type 2 (Homo sapiens), P49146; in the data active means activation above about 27%;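 further: cells stimulated with NPY near EC25 plus isoproterenol at EC100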
Target sequence (P49146 whole entry, looked up): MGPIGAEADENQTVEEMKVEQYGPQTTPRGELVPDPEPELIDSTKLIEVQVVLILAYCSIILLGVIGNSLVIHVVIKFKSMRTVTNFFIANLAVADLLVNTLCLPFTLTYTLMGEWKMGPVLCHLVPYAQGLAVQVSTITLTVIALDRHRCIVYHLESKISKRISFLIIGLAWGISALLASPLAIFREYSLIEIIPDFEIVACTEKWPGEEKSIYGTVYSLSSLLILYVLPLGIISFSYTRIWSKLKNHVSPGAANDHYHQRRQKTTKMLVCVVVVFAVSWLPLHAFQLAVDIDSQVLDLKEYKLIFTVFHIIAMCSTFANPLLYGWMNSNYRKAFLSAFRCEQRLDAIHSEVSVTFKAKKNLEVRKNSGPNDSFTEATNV
NPY Y1 blocker: NPY-Y1 receptor antagonists, primary screen, cell-based; Neuropeptide Y receptor type 1 (Homo sapiens), P25929; HEK293-CNG Y1 cells, membrane potential fluorescence; NPY at EC95, then isoproterenol; inhibition, % at 3.6 µM; 200,000 compounds, 1% hits; AID 1040, 2008;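 active means inhibition above the campaign mean inhibition of all tested compounds plus 3 SD, cut at about 20% in these data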
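Material: HEK293 cells with Y1 receptor plus CNG channel; times: compound incubation 1 h at room temperature, readout 45 min post-stimulation; signal: fluorescence, membrane potential probe; read-out basis: fluorescence ratio normalized to % inhibition between controls; benchmarks: full-block control isoproterenol-only wells, zero-block control NPY plus isoproterenol wells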
NPY-Y2 antag: NPY-Y2 receptor antagonists, primary screen, cell-based; Neuropeptide Y receptor type 2 (Homo sapiens), P49146; NPY-Y2 expressing cells, antagonist mode; inhibition, % at 2.7 µM; 140,000 compounds, 0.99% hits; AID 793, 2007; in the data active means inhibition above about 17%
NPY-Y1 PAM-ag: NPY-Y1 receptor potentiators or agonists, primary screen, cell-based. Neuropeptide Y receptor type 1 (Homo sapiens), P25929. NPY-Y1 expressing cells, potentiator/agonist activation. activation, % at 3.6 µM. 220,000 compounds, 0.37% hits; in the data active means activation above about 33%, passing the limit was not always enough;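 further: cells stimulated with NPY at EC10 then isoproterenol at EC100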
NPY-Y1 pot conf: NPY-Y1 potentiators or agonists, confirmation, cell-based. cell-based NPY-Y1 potentiator/agonist assay. shares compounds with NPY-Y1 PAM-ag. 280 compounds, 20% hits. activation, % at 3.6 µM; in the data active means activation above about 45%;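 further: cells challenged with NPY at its EC10 plus isoproterenol stimulus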
NPY-Y2 counter: NPY-Y2 potentiators or agonists, counter-screen for NPY-Y1 potentiator project, cell-based, fluorescence; HEK293-CNG cells, membrane-potential fluorescence (FLIPR), 1536-well; 280 compounds, 20% hits; AID 1649, 2009; shares compounds with NPY-Y1 PAM-ag; activation, % at 3.6 µM; in the data active means activation above about 33%
NPY-Y1 ag: NPY-Y1 direct agonists without NPY, confirmation, counter-screen for NPY-Y1 potentiator project, cell-based, fluorescence | shares compounds with NPY-Y1 PAM-ag | HEK293 Y1-CNGC, membrane potential fluorescence, agonist mode | activation, % at 3.6 µM | 280 compounds, 50% hits | AID 1697, 2009;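 active means percent activation above the mean of DMSO-only control wells plus 3 SD of those wells, cut at about 18% in these data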;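 further: cells challenged with isoproterenol plus Ro 20-1724 with no NPY in test wells; Y1 agonism lowers isoproterenol-driven cAMP and reduces probe fluorescence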
NPY-Y2 agonist: NPY-Y2 direct agonists without NPY, counter-screen for NPY-Y1 potentiator project, cell-based, fluorescence | activation, % at 3.6 µM | 280 compounds, 67% hits | AID 1698, 2009 | HEK293 Y2-CNGC, membrane potential fluorescence, agonist mode | shares compounds with NPY-Y1 PAM-ag;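 active means activation above the solvent-only control wells' mean plus 3 SD, cut at about 11% in these data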;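 further: agonism lowers cAMP so well fluorescence drops in active wells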
CNGC inh 2: CNGC cAMP sensor activity inhibitors, counter-screen for NPY-Y1 potentiator/agonist project, cell-based, HEK293-CNG parental, membrane potential fluorescence, Y1 set. shares compounds with NPY-Y1 PAM-ag. isoproterenol cAMP. inhibition, % at 3.6 µM. 280 compounds, 42% hits;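 active means inhibition above the mean of stimulated solvent-only control wells plus 3 SD, cut at about 22% in these data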
Hits are given with their value; 0 = inactive; - = no result shown. Only some compounds are listed: those with a hit (about 1.9% of all), similar ones and a draw of the others.

SMILES	NPY2 pot ag	NPY Y1 blocker	NPY-Y2 antag	NPY-Y1 PAM-ag	NPY-Y1 pot conf	NPY-Y2 counter	NPY-Y1 ag	NPY-Y2 agonist	CNGC inh 2
Cc1ccc(-c2[nH]c3ccccc3c2SCCNC(=O)c2ccc(S(=O)(=O)N3CCOCC3)cc2)cc1	0	0	0	48	0	0	0	11	0
CC1CCCCN1c1nc2nonc2nc1N1CCCCC1C (centres undefined)	0	0	0	0	-	-	-	-	-
CCOC(=O)C(Cc1ccccc1)C(=O)Nc1ccc(N(CC)CC)cc1 (centres undefined)	0	0	0	46	50	0	31	19	0
Nc1nc(Sc2c([N+](=O)[O-])cc(C(F)(F)F)cc2[N+](=O)[O-])n[nH]1	0	-	-	0	-	-	-	-	-
CCOC(=O)c1c(N2C(=O)Nc3ccccc3N2O)sc2c1CCCC2	0	0	0	0	-	-	-	-	-
CN(CC(CC(=O)Nc1nncs1)c1ccccc1)S(=O)(=O)c1ccccc1 (centres undefined)	0	0	0	0	-	-	-	-	-
CC1(C)Cc2c(cnn2-c2ccccc2)-c2c1c1ccccc1n2CC(O)CBr (centres undefined)	0	0	0	49.9	0	0	0	11.9	0
O=C(CC1CS(=O)(=O)CC1CC(=O)Nc1ccc2c(c1)OCCO2)Nc1ccc2c(c1)OCCO2 (centres undefined)	0	0	-	0	-	-	-	-	-
COCCCNCC(O)COc1ccccc1F (centres undefined)	0	0	-	49.1	0	0	30.8	26.8	0
CCC(CC)C(=O)Nc1c2c(nn1-c1ccc(OC)cc1)CS(=O)C2 (centres undefined)	0	0	0	40.6	0	0	0	0	0
COc1cc(/C=N/N=C/c2c[nH]c(=O)c(C#N)c2Nc2ccccc2)ccc1O	0	-	-	0	-	-	-	-	-
Cc1cc(OCC(O)CN)ccc1Cl (centres undefined)	0	0	-	51	0	0	0	18	0
O=C(NCCc1c[nH]c2ccccc12)/C(=C\c1cccnc1)NC(=O)c1ccccc1F	0	-	-	0	-	-	-	-	-
CC1OC(Nc2ccc(N=Nc3ccccc3)cc2)C(O)C(O)C1O (centres undefined)	0	0	-	37.7	0	0	26.8	37.1	0
COc1cc(OC)cc(C(=O)Nc2ccc(NC(=O)c3ccco3)c(Cl)c2)c1	0	0	-	67	0	0	0	0	0
O=C(CN1C(=O)NC(c2ccccc2)(c2ccccc2)C1=O)c1c[nH]c2ccccc12	0	0	-	40	0	0	34	21	29
CC(C)NC(=O)COc1ccc(S(=O)(=O)N(C)Cc2ccccc2)cc1	0	-	-	0	-	-	-	-	-
Cc1cccc(C)c1NC(=S)NC(C)(C)CO	0	-	-	0	-	-	-	-	-
C/C(=N\S(=O)(=O)c1ccc(C)cc1)N(C)C	0	-	-	0	-	-	-	-	-
Cc1cc2nc(CSc3ccccc3)cc(=O)n2[nH]1	0	0	-	0	-	-	-	-	-
CCOC(=O)C(=Cc1c[nH]c2ccc(S(=O)(=O)N(C)C)cc12)C(=O)OCC	0	-	-	0	-	-	-	-	-
COCC(=O)Nc1ccccc1Br	0	0	0	0	-	-	-	-	-
OC(CNC1Cc2ccccc2C1)COc1ccc(Cl)cc1 (centres undefined)	0	-	-	45.4	0	0	17.4	15.6	0
Cc1ccccc1-n1nc(C(=O)c2cccs2)cc(-c2nc3ccccc3[nH]2)c1=N	0	0	0	47.9	73.1	64.8	61.6	66.1	61.7
COc1cc(/C=C2\SC(=S)N(N3CCOCC3)C2=O)ccc1O	0	-	-	48	0	0	0	10.0	0
SMILES	NPY2 pot ag	NPY Y1 blocker	NPY-Y2 antag	NPY-Y1 PAM-ag	NPY-Y1 pot conf	NPY-Y2 counter	NPY-Y1 ag	NPY-Y2 agonist	CNGC inh 2
O=C(Cc1ccccc1)NNC(=O)Nc1cccc(Cl)c1	0	0	0	0	-	-	-	-	-
N#CC1=C(N)Oc2cc(N)ccc2C1c1cccnc1 (centres undefined)	0	0	0	0	-	-	-	-	-
CCNCc1ccc(OCc2ccccc2F)c(OC)c1	0	0	-	0	-	-	-	-	-
CCOc1ccccc1NC(=O)C1C2C=CC(O2)C1C(=O)O (centres undefined)	0	0	0	57	0	0	0	0	0
CC(C)(C)Nc1nc(Cl)nc(N(C#N)CN2C(=O)c3ccccc3S2(=O)=O)n1	0	0	-	65	46	0	39	29	22
CC(C)c1ccc(NC(=O)c2csnn2)cc1	0	0	0	0	-	-	-	-	-
Cc1c(NC(=O)c2cccc(NS(C)(=O)=O)c2)c(=O)n(-c2ccccc2)n1C	0	-	-	0	-	-	-	-	-
CC1=C(C)/C(=N\OS(=O)(=O)c2ccccc2)C=CC1=O	0	0	0	70	0	0	0	13	0
O=C(CN1c2ccccc2Sc2ccccc21)NNC(=O)Nc1cccc(Cl)c1	0	-	-	50	48	0	45	36	40
CN1CCC(OC(c2ccccc2)c2ccccc2)CC1	0	0	0	0	-	-	-	-	-
COCCCn1c(SCc2ccc(OC)cc2)nc2cc(OC)c(OC)cc2c1=N	0	0	0	0	-	-	-	-	-
CN(c1ccc(C(=O)NCCSCc2ccc(Cl)cc2)cc1)S(=O)(=O)c1ccccc1	0	0	0	0	-	-	-	-	-
Cc1cc(C(=O)c2ccc(Cl)cc2)c(NC(=O)CCl)s1	0	0	0	0	-	-	-	-	-
C=CCc1ccc(O)c(-c2cc(CC=C)ccc2O)c1	0	0	-	33	0	0	0	16	0
COc1ccc(C(CCNC(C)c2ccccc2)C(C)C)cc1 (centres undefined)	0	-	-	0	-	-	-	-	-
CC1c2[nH]c3ccccc3c2CCN1C(=O)Nc1ccccc1 (centres undefined)	0	0	0	47	0	0	0	0	0
Cc1csc2cc(-c3cccc([N+](=O)[O-])c3)c(-c3cccc([N+](=O)[O-])c3)c[n+]12	0	0	0	0	-	-	-	-	-
CCOc1ccccc1NC(=O)C1C2C=CC(C2)C1C(=O)O (centres undefined)	0	0	0	0	-	-	-	-	-
CCCCOc1ccc2c(c1)C(=O)c1cc(O)ccc1-2	0	0	-	38	49	41	40	39	33
COc1ccc(CNC(=O)C2CC(c3ccc(F)cc3)=NO2)cc1 (centres undefined)	0	0	0	0	-	-	-	-	-
Cc1cccc(Nc2nc(N)c([N+](=O)[O-])c(NCc3ccccc3)n2)c1	0	-	-	50	48	0	33	31	45
